# Assay results reported in ChEMBL document CHEMBL4261536, “Encapsulation of nor-β-lapachone into poly(d,l)-lactide-co-glycolide (PLGA) microcapsules: full characterization, computational details and cytotoxic activity against human cancer cell lines” (Medchemcomm, 2017).
# Active and inactive are the calls of the source. The calls are words filed in the database; no cut-off is given here.
# Tests used:
# [1] = system: SF-295; test: Cytotoxicity against human SF295 cells assessed as decrease in cell viability after 72 hrs by MTT assay; format: functional, cell-based; settings: SF-295, 72 h
# Procedure, shortened: (§1)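 Cells grown in RPMI 1640 with 10% FBS and penicillin/streptomycin at 37°C, 5% CO2. Seeded at 0.1×10⁶ cells/well (HCT-116: 0.7×10⁵). After 24 h, drug in DMSO added at […]; controls got DMSO. Exposure 72 h, with prostate lines read at 24, 72 and 96 h. Then MTT (0.5 mg/mL) for 3 h, formazan dissolved in DMSO, A595 expressed as % of control. IC50 by nonlinear regression from three independent experiments in triplicate.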
# [2] = system: OVCAR-8; test: Cytotoxicity against human OVCAR8 cells assessed as decrease in cell viability after 72 hrs by MTT assay; format: functional, cell-based; settings: OVCAR-8, 72 h; procedure, shortened: as §1
# [3] = system: HCT-116; test: Cytotoxicity against human HCT116 cells assessed as decrease in cell viability after 72 hrs by MTT assay; format: functional, cell-based; settings: HCT-116, 72 h
# Procedure, shortened: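 After 24 h, drug in DMSO added at […]; controls got DMSO. Exposure 72 h, with prostate lines read at 24, 72 and 96 h. Then MTT (0.5 mg/mL) for 3 h, formazan dissolved in DMSO, A595 expressed as % of control. IC50 by nonlinear regression from three independent experiments in triplicate.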
# [4] = system: DU-145; test: Cytotoxicity against human DU145 cells assessed as decrease in cell viability after 72 hrs by MTT assay; format: functional, cell-based; settings: DU-145, 72 h; procedure, shortened: as §1
# [5] = system: PC-3M; test: Cytotoxicity against human PC3M cells assessed as decrease in cell viability after 72 hrs by MTT assay; format: functional, cell-based; procedure, shortened: as §1
# [6] = system: PC-3; test: Cytotoxicity against human PC3 cells assessed as decrease in cell viability after 72 hrs by MTT assay; format: functional, cell-based; settings: PC-3, 72 h; procedure, shortened: as §1
# [7] = system: PBMC; test: Cytotoxicity against human PBMC assessed as decrease in cell viability after 72 hrs by Alamar blue assay; format: cell-based
# Procedure, shortened: (§2)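 PBMC isolated from healthy volunteers' blood on Ficoll. Kept in RPMI 1640 with 20% FBS; proliferation induced with 3% phytohemagglutinin. Plated at 2×10⁴ cells/well; after 24 h, test material in PBS pH 7.4 added at […], controls got PBS. Treated 72 h, with Alamar Blue added for the final 24 h. Absorbance at 570 and 600 nm as % of control. IC50 by nonlinear regression from three independent experiments in triplicate.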
# [8] = system: SF-295; test: Cytotoxicity against human SF295 cells assessed as decrease in cell viability using compound loaded PLGA microcapsule after 72 hrs by MTT assay; format: functional, cell-based; settings: SF-295, 72 h
# Procedure, shortened: (§3)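 Drug-loaded PLGA microparticles suspended in PBS pH 7.4 and added at […], 24 h after seeding at 0.1×10⁶ cells/well (HCT-116: 0.7×10⁵). Medium RPMI 1640 with 10% FBS, 37°C, 5% CO2. Incubated 72 h, with DU145, PC3 and PC3M read at 24, 72 and 96 h. MTT 0.5 mg/mL for 3 h, formazan in DMSO, A595 as % of control. IC50 by nonlinear regression, three independent experiments in triplicate.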
# [9] = system: OVCAR-8; test: Cytotoxicity against human OVCAR8 cells assessed as decrease in cell viability using compound loaded PLGA microcapsule after 72 hrs by MTT assay; format: functional, cell-based; settings: OVCAR-8, 72 h; procedure, shortened: as §3
# [10] = system: HCT-116; test: Cytotoxicity against human HCT116 cells assessed as decrease in cell viability using compound loaded PLGA microcapsule after 72 hrs by MTT assay; format: functional, cell-based; settings: HCT-116, 72 h; procedure, shortened: as §3
# [11] = system: DU-145; test: Cytotoxicity against human DU145 cells assessed as decrease in cell viability using compound loaded PLGA microcapsule after 72 hrs by MTT assay; format: functional, cell-based; settings: DU-145, 72 h; procedure, shortened: as §3
# [12] = system: PC-3M; test: Cytotoxicity against human PC3M cells assessed as decrease in cell viability using compound loaded PLGA microcapsule after 72 hrs by MTT assay; format: functional, cell-based; procedure, shortened: as §3
# [13] = system: PC-3; test: Cytotoxicity against human PC3 cells assessed as decrease in cell viability using compound loaded PLGA microcapsule after 72 hrs by MTT assay; format: functional, cell-based; settings: PC-3, 72 h; procedure, shortened: as §3
# [14] = system: PBMC; test: Cytotoxicity against human PBMC assessed as decrease in cell viability using compound loaded PLGA microcapsule after 72 hrs by Alamar blue assay; format: cell-based; procedure, shortened: as §2
# [15] = system: PC-3M; test: Cytotoxicity against human PC3M cells assessed as decrease in cell viability after 24 hrs by MTT assay; format: functional, cell-based; procedure, shortened: as §1
# [16] = system: PC-3M; test: Cytotoxicity against human PC3M cells assessed as decrease in cell viability using compound loaded PLGA microcapsule after 24 hrs by MTT assay; format: functional, cell-based; procedure, shortened: as §3
# [17] = system: PC-3M; test: Cytotoxicity against human PC3M cells assessed as decrease in cell viability after 96 hrs by MTT assay; format: functional, cell-based; procedure, shortened: as §1
# [18] = system: PC-3M; test: Cytotoxicity against human PC3M cells assessed as decrease in cell viability using compound loaded PLGA microcapsule after 96 hrs by MTT assay; format: functional, cell-based; procedure, shortened: as §3
# [19] = system: PC-3; test: Cytotoxicity against human PC3 cells assessed as decrease in cell viability after 24 hrs by MTT assay; format: functional, cell-based; procedure, shortened: as §1
# [20] = system: PC-3; test: Cytotoxicity against human PC3 cells assessed as decrease in cell viability using compound loaded PLGA microcapsule after 24 hrs by MTT assay; format: functional, cell-based; procedure, shortened: as §3
# [21] = system: DU-145; test: Cytotoxicity against human DU145 cells assessed as decrease in cell viability after 24 hrs by MTT assay; format: functional, cell-based; procedure, shortened: as §1
# [22] = system: DU-145; test: Cytotoxicity against human DU145 cells assessed as decrease in cell viability using compound loaded PLGA microcapsule after 24 hrs by MTT assay; format: functional, cell-based; procedure, shortened: as §3
# [23] = system: PC-3; test: Cytotoxicity against human PC3 cells assessed as decrease in cell viability after 96 hrs by MTT assay; format: functional, cell-based; procedure, shortened: as §1
# [24] = system: PC-3; test: Cytotoxicity against human PC3 cells assessed as decrease in cell viability using compound loaded PLGA microcapsule after 96 hrs by MTT assay; format: functional, cell-based; procedure, shortened: as §3
# [25] = system: DU-145; test: Cytotoxicity against human DU145 cells assessed as decrease in cell viability after 96 hrs by MTT assay; format: functional, cell-based; procedure, shortened: as §1
# [26] = system: DU-145; test: Cytotoxicity against human DU145 cells assessed as decrease in cell viability using compound loaded PLGA microcapsule after 96 hrs by MTT assay; format: functional, cell-based; procedure, shortened: as §3
# [27] = system: PC-3M; test: Induction of morphological changes in human PC3M cells at 11.2 uM after 24 to 72 hrs by hematoxylin/eosin staining-based light microscopic method; format: functional, cell-based
# Procedure, shortened: (§4)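 PC3M cells exposed to free or PLGA-encapsulated drug, then stained with hematoxylin/eosin and examined by light microscopy (400×) after 24, 48 and 72 h.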
# [28] = system: PC-3M; test: Induction of morphological changes in human PC3M cells at 5.4 uM using compound loaded PLGA microcapsule after 24 to 72 hrs by hematoxylin/eosin staining-based light microscopic method; format: functional, cell-based; procedure, shortened: as §4
compound,measurement,setting,value
CC1(C)CC2=C(O1)c1ccccc1C(=O)C2=O [NOR-BETA-LAPACHONE],IC50,[1],1.45 µM
same,IC50,[2],2.58 µM
same,IC50,[3],1.57 µM
same,IC50,[4],1.39 µM
same,IC50,[5],8.97 µM
same,IC50,[6],1.45 µM
same,IC50,[7],10 µM
same,IC50,[8],7.4 µM
same,IC50,[9],13.7 µM
same,IC50,[10],7.48 µM
same,IC50,[11],2.38 µM
same,IC50,[12],4.59 µM
same,IC50,[13],1.85 µM
same,IC50,[14],10 µM
same,IC50,[15],1.89 mg/L
same,IC50,[16],2.44 mg/L
same,IC50,[17],1.79 mg/L
same,IC50,[18],1.4 mg/L
same,Activity,[19],Active
same,Activity,[20],Active
same,Activity,[21],Active
same,Activity,[22],Active
same,Activity,[23],Active
same,Activity,[24],Active
same,Activity,[25],Active
same,Activity,[26],Active
same,Activity,[27],Active
same,Activity,[28],Active
COc1cccc2c1C(=O)c1c(O)c3c(c(O)c1C2=O)C[C@@](O)(C(=O)CO)C[C@@H]3O[C@H]1C[C@H](N)[C@H](O)[C@H](C)O1 [DOXORUBICIN],IC50,[2],0.62 µM
same,IC50,[4],0.153 µM
same,IC50,[5],0.368 µM
